These results are taken from ChEMBL document CHEMBL1926561, “Neuroprotective efficacy of quinazoline type phosphodiesterase 7 inhibitors in cellular cultures and experimental stroke model” (Eur J Med Chem, 2012).

The target in data set [1] is T1, High affinity 3',5'-cyclic-AMP phosphodiesterase 7A (Homo sapiens, UniProt Q13946). Put plainly: Inhibition of PDE7A assessed as hydrolysis of [3H]cAMP at 10 uM after 20 mins by scintillation proximity assay. In outline: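 PDE7A1 enzyme (0.02 units) incubated with 5 nCi [³H]cAMP plus inhibitor in kit assay buffer, 20 min at 30 °C. Scintillation binding beads (1 mg) then added to capture [³H]AMP, shaken 1 h at room temperature, settled 30 min, radioactivity counted.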
T1 sequence (Q13946 whole entry): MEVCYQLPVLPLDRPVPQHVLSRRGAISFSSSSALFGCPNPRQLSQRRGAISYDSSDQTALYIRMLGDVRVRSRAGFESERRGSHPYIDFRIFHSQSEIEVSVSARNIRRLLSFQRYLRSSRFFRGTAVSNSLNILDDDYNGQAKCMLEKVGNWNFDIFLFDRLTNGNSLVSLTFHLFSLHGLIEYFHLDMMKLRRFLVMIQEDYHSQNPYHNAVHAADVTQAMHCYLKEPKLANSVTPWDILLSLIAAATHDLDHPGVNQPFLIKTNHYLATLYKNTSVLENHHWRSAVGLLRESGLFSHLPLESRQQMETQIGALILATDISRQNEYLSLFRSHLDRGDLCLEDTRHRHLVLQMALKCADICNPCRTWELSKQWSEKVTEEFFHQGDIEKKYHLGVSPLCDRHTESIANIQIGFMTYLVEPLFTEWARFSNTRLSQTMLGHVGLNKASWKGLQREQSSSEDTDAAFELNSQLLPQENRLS
For orientation: In a scintillation proximity assay essentially only radioactivity close to the scintillant gives light.

Data set [2] can be described thus: Permeability of the compound after 2.5 hrs by PAMPA-BBB assay. (In PAMPA a lipid-coated filter parts donor from acceptor wells.)
The target of data set [3] is T1, High affinity 3',5'-cyclic-AMP phosphodiesterase 7A. Put plainly: Inhibition of PDE7A assessed as hydrolysis of [3H]cAMP after 20 mins by scintillation proximity assay. A digest of the protocol: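 Purified PDE7A1 (0.02 units) was incubated with 5 nCi [3H]cAMP and inhibitor in kit assay buffer for 20 min at 30 °C. Scintillation beads binding [3H]AMP were added, shaken 1 h at room temperature and left to settle 30 min, then radioactivity was counted. IC50 came from a sigmoidal dose-response fit of radioactivity vs log concentration.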

Data set [4] relates to Astrocyte. Put plainly: Antiinflammatory activity against P2 rat astrocytes assessed as inhibition of LPS-induced nitrite production at 10 uM administered 1 hr before LPS challenge measured after 24 hrs by Griess reaction. The class given is functional, cell-based. A digest of the protocol: (§1)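 Astrocytes from neonatal (P2) rat cortex, grown in HAMS/DMEM (1:1) with 10% FBS, shaken to remove microglia and oligodendrocytes, then expanded. Cells were pretreated with compound for 1 h, then stimulated with LPS for 24 h. Nitrite in the medium was measured by Griess reaction. Means ± SD of three independent experiments.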
(In general: Nitrite, measured by Griess reagent, commonly stands in for NO production.)

In data set [5] the test system is Microglia. Put plainly: Antiinflammatory activity against rat microglial assessed as inhibition of LPS-induced nitrite production at 1 uM administered 1 hr before LPS challenge measured after 24 hrs by Griess reaction. The class given is functional. A digest of the protocol:
(§2)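 Rat microglia shaken off 15-day mixed glial cultures and kept in HAMS/DMEM (1:1) with 10% FBS plus 10 ng/ml GM-CSF; purity >98% by OX42 staining. Cells were pretreated with compound for 1 h, then given LPS for 24 h. Nitrite in the medium was measured by Griess reaction. Means ± SD of three independent experiments.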

For data set [6], the system named is Microglia. Put plainly: Antiinflammatory activity against rat microglial assessed as inhibition of LPS-induced nitrite production at 10 uM administered 1 hr before LPS challenge measured after 24 hrs by Griess reaction. The class given is functional. In outline: as §2
In another data set the test system is Cerebral cortex neuron. Put plainly: Antiinflammatory activity against E18 rat primary cortical neurons assessed as inhibition of […] at 30 uM […] measured after 24 hrs by Griess reaction. The class given is functional, cell-based. A digest of the protocol: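 Rat E18 cortical neurons, plated on poly-lysine/gelatin and kept in Neurobasal with B-27, used at 7 days in culture. They were exposed for 24 h, with or without inhibitor, to cell-free supernatant from LPS-stimulated primary microglia. Nitrite in the medium was measured by Griess reaction. Means ± SD of three independent experiments.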

Data set [7] concerns Astrocyte. The data set is described as follows: Antiinflammatory activity against P2 rat astrocytes assessed as inhibition of LPS-induced nitrite production at 30 uM administered 1 hr before LPS challenge measured after 24 hrs by Griess reaction. The class given is functional, cell-based. In outline:
as §1

Data set [8] relates to Microglia. The data set is described as follows: Antiinflammatory activity against rat microglial assessed as inhibition of LPS-induced nitrite production at 30 uM administered 1 hr before LPS challenge measured after 24 hrs by Griess reaction. The data set is classed as functional. In outline:
as §2

A further data set relates to Mus musculus. Put plainly: Neuroprotective effect against middle cerebral artery occlusion-induced focal cerebral ischemia in Swiss mouse stroke model assessed as reduction in infarct volume at 5 mg/kg after 15 mins (reference value: 15.4 +/- 1.1 %). The data set is classed as functional. On the set-up: scale not given: the % may be the effect or the level left.

SMILES strings stand for the structures. Activity calls are given as the source filed them. The rule behind the calls is not given here.

Broadly, the inhibition is the change of the read-out against control, counted positive when it falls. Usually Papp stands for the rate of passage across a membrane or cell layer, normalised by area and donor concentration. The term IC50 denotes the concentration needed to halve the response being measured.

With `COc1ccc(CCn2c(=O)[nH]c3ccccc3c2=O)cc1`, the inhibition in data set [1] was -7.2%.

For `COc1cc2[nH]c(=S)n(CCN3CCCCC3)c(=O)c2cc1OC`, the inhibition in data set [1] was 12.7%.

In the case of `Cn1c(=O)c2c(ncn2C)n(C)c1=O` [CAFFEINE], the Papp at 2.5 h in data set [2] came out at 1.7 ×10⁻⁶ cm/s.

As for `O=c1c2ccncc2[nH]c(=S)n1-c1ccccc1`, the inhibition in [1] turned out to be 9.3%.

In data set [2], `CNCCCN1c2ccccc2CCc2ccccc21` [DESIPRAMINE] yielded an apparent permeability coefficient (Papp) at 2.5 h of 15.7 ×10⁻⁶ cm/s.

On to `COc1cc2[nH]c(=S)n(-c3ccccc3)c(=O)c2cc1OC`, for which the inhibition in data set [1] is 13.2%.

In the case of `O=c1c2cccc(Cl)c2[nH]c(=S)n1-c1c(F)cccc1F`, in data set [1], the inhibition is 74.9%. In data set [3], the half-maximal inhibitory concentration (IC50) turned out to be 6.1 µM. The outcome in the data set on Astrocyte [4] and in the data set with Microglia [5] was Active.

As to `COc1cc2[nH]c(=S)n(CCN3CCOCC3)c(=O)c2cc1OC`, the inhibition in data set [1] was 17.9%.

Consider `O=c1c2cccnc2[nH]c(=S)n1-c1ccccc1`, for which the inhibition in data set [1] was -3.1%.

Take `CCn1cc(C(=O)O)c(=O)c2cc(F)c(N3CCNCC3)nc21` [ENOXACIN]: the Papp at 2.5 h in data set [2] came out at 1.2 ×10⁻⁶ cm/s.

As for `O=c1c2ccccc2[nH]c(=S)n1CCN1CCOCC1`, the inhibition in data set [1] stood at 13.2%.

In the case of `O=c1c2ccccc2[nH]c(=S)n1-c1cccnc1`, the inhibition in data set [1] is 10%.

Regarding `COc1ccc(CCn2c(=O)[nH]c3ccc(Br)cc3c2=O)cc1`, the inhibition in data set [1] was -8.3%.

For the compound `CN(C)CCCN1c2ccccc2Sc2ccccc21` [PROMAZINE], in data set [2], the Papp at 2.5 h worked out at 7.7 ×10⁻⁶ cm/s.

Turning to `COc1ccc(Cn2c(=O)[nH]c3ccccc3c2=O)cc1`, in [1], the inhibition was found to be 9.3%.

With `O=c1c2cccc(Cl)c2[nH]c(=S)n1-c1ccccc1Br`, the inhibition in data set [1] is 63.4%. The IC50 in data set [3] came to 1.8 µM. The result with Astrocyte [4] and in the data set on Microglia [6] was Active.

Take `COc1ccc(Cn2c(=O)[nH]c3ncccc3c2=O)cc1`: in data set [1], the inhibition was 8%.

For the compound `O=c1c2ccncc2[nH]c(=S)n1-c1cccnc1`, the inhibition in data set [1] was determined as 2.7%.

With `O=c1c2cccnc2[nH]c(=S)n1-c1cccc(Br)c1`, the inhibition in data set [1] came out at 12.8%.

`COc1cc2[nH]c(=S)n(-c3cccnc3)c(=O)c2cc1OC`: the inhibition in data set [1] is 19%.

For `Cc1cc(Br)c2[nH]c(=S)n(-c3ccccc3)c(=O)c2c1`, the inhibition in [1] came out at 4%.

In the case of `O=c1[nH]c2ccccc2c(=O)n1-c1ccc(Br)cc1F`, the inhibition in data set [1] was 2.5%.

For the compound `O=c1c2ccccc2[nH]c(=S)n1CCN1CCCCC1`, the inhibition in data set [1] is 21.2%.

Consider `O=c1c2ccccc2[nH]c(=S)n1-c1ccccc1`, for which the result with Cerebral cortex neuron, in the data set on Astrocyte [7] and with Microglia [8] was Active.

On to `Cc1cccc2c(=O)n(-c3ccccc3Br)c(=S)[nH]c12`, for which the result in the data set on Cerebral cortex neuron, in the data set with Astrocyte [7] and in the data set on Microglia [8] was Active. The compound further displayed a Papp at 2.5 h in data set [2] of 23.9 ×10⁻⁶ cm/s.

On to `COc1ccc(CCn2c(=O)[nH]c3cnccc3c2=O)cc1`, for which the inhibition in data set [1] is 22.1%.

Regarding `S=c1[nH]c2ccccc2c(=S)n1-c1ccccc1`, the outcome in the data set on Cerebral cortex neuron, in the data set with Astrocyte [7] and in the data set on Microglia [8] was Active. The Activity with Mus musculus is reported as 10.8%. The Papp at 2.5 h in data set [2] was 23.8 ×10⁻⁶ cm/s.
